Laboratory results from ChEMBL document CHEMBL1152460, “Phenotypic characterization of resistant Val36 variants of hepatitis C virus NS3-4A serine protease” (Antimicrob Agents Chemother, 2008).
pEC50, pIC50: −log10 of the molar value.

Assays:
[1] = test system: Hepatitis C virus; test: Antiviral activity against HCV Con1-mADE replicon with NS3 serine protease V36M/R155K double mutation in human HuH7 cells after 48 hrs by RNA replicon assay relative to wild type; assay type: functional, Hepacivirus hominis, subtype 1b Con1-mADE, Huh-7
How it was run: (§1)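 Stable genotype 1b Con1 subgenomic neo replicon cell lines carried three adaptive mutations. They were made by electroporating T7 runoff transcripts (ScaI-linearized template) into naive Huh-7 cells, selected with 0.5 mg/ml G418 and kept in 0.25 mg/ml. Mutations were confirmed by RT-PCR sequencing. EC50 came from a 48-h assay, at least three independent assays, mean ± SD. Fold change = variant mean EC50 / wild-type EC50.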

[2] = test system: Hepatitis C virus; test: Antiviral activity against HCV Con1-mADE replicon with NS3 serine protease V36A/R155K double mutation in human HuH7 cells after 48 hrs by RNA replicon assay relative to wild type; assay type: functional, Hepacivirus hominis, subtype 1b Con1-mADE, Huh-7; how it was run: as §1
[3] = test system: Hepatitis C virus; test: Antiviral activity against HCV Con1-mADE replicon with NS3 serine protease V36A mutation in human HuH7 cells after 48 hrs by RNA replicon assay relative to wild type; assay type: functional, Hepacivirus hominis, subtype 1b Con1-mADE, Huh-7; how it was run: as §1
[4] = test system: Hepatitis C virus; test: Antiviral activity against HCV Con1-mADE replicon with NS3 serine protease V36A/R155T double mutation in human HuH7 cells after 48 hrs by RNA replicon assay; assay type: functional, organism-based, Hepacivirus hominis; details: subtype 1b Con1-mADE, Huh-7, 48 h; how it was run: as §1
[5] = test system: Hepatitis C virus; test: Antiviral activity against HCV Con1-mADE replicon with NS3 serine protease V36M mutation in human HuH7 cells after 48 hrs by RNA replicon assay relative to wild type; assay type: functional, Hepacivirus hominis, subtype 1b Con1-mADE, Huh-7; how it was run: as §1
[6] = test system: Hepatitis C virus; test: Antiviral activity against HCV Con1-mADE replicon with NS3 serine protease V36A/R155T double mutation in human HuH7 cells after 48 hrs by RNA replicon assay relative to wild type; assay type: functional, Hepacivirus hominis, subtype 1b Con1-mADE, Huh-7; how it was run: as §1
[7] = test system: Hepatitis C virus; test: Antiviral activity against HCV Con1-mADE replicon with NS3 serine protease T54A mutation in human HuH7 cells after 48 hrs by RNA replicon assay; details: subtype 1b Con1-mADE, Huh-7, 48 h
[8] = test system: Hepatitis C virus; test: Antiviral activity against wild type Con1-mADE HCV replicon in human HuH7 cells after 48 hrs by RNA replicon assay; assay type: functional, organism-based, Hepacivirus hominis; details: subtype 1b Con1-mADE, Huh-7, 48 h; how it was run: as §1
[9] = test system: Hepatitis C virus; test: Antiviral activity against HCV Con1-mADE replicon with NS3 serine protease V36M mutation in human HuH7 cells after 48 hrs by RNA replicon assay; assay type: functional, organism-based, Hepacivirus hominis; details: subtype 1b Con1-mADE, Huh-7, 48 h; how it was run: as §1
[10] = test system: Hepatitis C virus; test: Antiviral activity against HCV Con1-mADE replicon with NS3 serine protease V36M/R155K double mutation in human HuH7 cells after 48 hrs by RNA replicon assay; assay type: functional, organism-based, Hepacivirus hominis; details: subtype 1b Con1-mADE, Huh-7, 48 h; how it was run: as §1
[11] = test system: Hepatitis C virus; test: Antiviral activity against HCV Con1-mADE replicon with NS3 serine protease V36L mutation in human HuH7 cells after 48 hrs by RNA replicon assay relative to wild type; assay type: functional, Hepacivirus hominis, subtype 1b Con1-mADE, Huh-7; how it was run: as §1
[12] = test system: Hepatitis C virus; test: Antiviral activity against HCV Con1-mADE replicon with NS3 serine protease V36A mutation in human HuH7 cells after 48 hrs by RNA replicon assay; assay type: functional, organism-based, Hepacivirus hominis; details: subtype 1b Con1-mADE, Huh-7, 48 h; how it was run: as §1
[13] = test system: Hepatitis C virus; test: Antiviral activity against HCV Con1-mADE replicon with NS3 serine protease V36M/R155T double mutation in human HuH7 cells after 48 hrs by RNA replicon assay; assay type: functional, organism-based, Hepacivirus hominis; details: subtype 1b Con1-mADE, Huh-7, 48 h; how it was run: as §1
[14] = test system: Hepatitis C virus; test: Antiviral activity against HCV Con1-mADE replicon with NS3 serine protease V36M/R155T double mutation in human HuH7 cells after 48 hrs by RNA replicon assay relative to wild type; assay type: functional, Hepacivirus hominis, subtype 1b Con1-mADE, Huh-7; how it was run: as §1
[15] = test system: Hepatitis C virus; test: Antiviral activity against HCV Con1-mADE replicon with NS3 serine protease V36A/R155K double mutation in human HuH7 cells after 48 hrs by RNA replicon assay; assay type: functional, organism-based, Hepacivirus hominis; details: subtype 1b Con1-mADE, Huh-7, 48 h; how it was run: as §1
[16] = test system: Hepatitis C virus; test: Antiviral activity against HCV genotype 1 infected in patient assessed as log10 reduction in plasma HCV RNA level at 750 mg dosed every 8 hrs measured after 2 days; assay type: functional, Hepacivirus hominis
[17] = test system: Hepatitis C virus; test: Selectivity ratio of IC50 for HCV genotype 1b NS3 protease V36A mutant to IC50 for wild type HCV genotype 1b NS3 protease; design: species or system Hepatitis C virus subtype 1b
How it was run: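 Purified genotype 1b NS3 protease domain (wild-type isolate 3111 or V36A), E. coli BL21(DE3)-expressed, preincubated with 5 μM KK4A cofactor peptide 10 min 25°C then 10 min 30°C; inhibitor 60 min 30°C; then 5 μM RET-S1 FRET depsipeptide 20 min 30°C, 10–20% turnover. IC50(1 h) fitted; fold change = variant/wild-type IC50, 3–5 independent experiments, mean ± SD.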

[18] = biological target: NS3 protease (Hepacivirus C, UniProt C1KIQ2, V36L); test: Inhibition of HCV genotype 1a NS3 protease V36L mutant expressed in Escherichia coli BL21 (DE3); design: species or system Hepatitis C virus subtype 1a
How it was run: (§2)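 NS3 protease domain (genotype 1a isolate 3201 or 1b isolate 3111) was expressed in E. coli BL21(DE3) with 5 h, 1 mM IPTG at 25°C, then purified by Talon and gel filtration. Enzyme was preincubated with 5 μM KK4A cofactor (10 min 25°C, 10 min 30°C), then inhibitor 60 min at 30°C, then 5 μM RET-S1 FRET substrate 20 min at 30°C. Substrate turnover was 10–20%. IC50(1 h) was fitted; 3–5 experiments, mean ± SD.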

[19] = test system: Hepatitis C virus; test: Antiviral activity against HCV Con1-mADE replicon with NS3 serine protease T54A mutation in human HuH7 cells after 48 hrs by RNA replicon assay relative to wild type
[20] = test system: Hepatitis C virus; test: Antiviral activity against HCV Con1-mADE replicon with NS3 serine protease V36A/T54A double mutation in human HuH7 cells after 48 hrs by RNA replicon assay; assay type: functional, organism-based, Hepacivirus hominis; details: subtype 1b Con1-mADE, Huh-7, 48 h; how it was run: as §1
[21] = test system: Hepatitis C virus; test: Antiviral activity against HCV Con1-mADE replicon with NS3 serine protease V36G mutation in human HuH7 cells after 48 hrs by RNA replicon assay; assay type: functional, organism-based, Hepacivirus hominis; details: subtype 1b Con1-mADE, Huh-7, 48 h; how it was run: as §1
[22] = test system: Hepatitis C virus; test: Antiviral activity against HCV Con1-mADE replicon with NS3 serine protease V36A/T54A double mutation in human HuH7 cells after 48 hrs by RNA replicon assay relative to wild type; assay type: functional, Hepacivirus hominis, subtype 1b Con1-mADE, Huh-7
How it was run: (§3)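 Stable HCV genotype 1b subgenomic replicon (Con1-mADE, neo) cell lines made by electroporating ScaI-linearized T7 runoff RNA into naïve Huh-7 cells; selected in 0.5 mg/ml G418, maintained in 0.25 mg/ml; NS3 substitutions confirmed by RT-PCR sequencing. EC50 from 48-h replicon RNA reduction assay, ≥3 independent experiments, mean ± SD; fold change = variant mean EC50 / wild-type mean EC50.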

[23] = test system: Hepatitis C virus; test: Antiviral activity against HCV Con1-mADE replicon with NS3 serine protease V36L mutation in human HuH7 cells after 48 hrs by RNA replicon assay; assay type: functional, organism-based, Hepacivirus hominis; details: subtype 1b Con1-mADE, Huh-7, 48 h; how it was run: as §1
[24] = test system: Hepatitis C virus; test: Antiviral activity against HCV Con1-mADE replicon with NS3 serine protease V36G mutation in human HuH7 cells after 48 hrs by RNA replicon assay relative to wild type; assay type: functional, Hepacivirus hominis, subtype 1b Con1-mADE, Huh-7; how it was run: as §3
[25] = biological target: NS3 protease (Hepacivirus C, UniProt C1KIQ2, V36M); test: Inhibition of HCV genotype 1a NS3 protease V36M mutant expressed in Escherichia coli BL21 (DE3); design: species or system Hepatitis C virus subtype 1a; how it was run: as §2
[26] = test system: Hepatitis C virus; test: Inhibition of wild type HCV genotype 1b NS3 protease expressed in Escherichia coli BL21 (DE3); design: species or system Hepatitis C virus subtype 1b
How it was run: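 NS3 protease domain (genotype 1a isolate 3201 or 1b isolate 3111) induced 5 h with 1 mM IPTG at 25°C and purified by Talon affinity and gel filtration. Preincubated with 5 μM KK4A cofactor peptide, then with inhibitor 60 min at 30°C. Then 20 min at 30°C with 5 μM RET-S1 FRET depsipeptide, reading product release at 10–20% turnover. IC50(1 h) by curve fit; 3–5 independent experiments, mean ± SD.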

[27] = test system: Hepatitis C virus; test: Inhibition of HCV genotype 1b NS3 protease V36A mutant expressed in Escherichia coli BL21 (DE3); design: species or system Hepatitis C virus subtype 1b; how it was run: as §2
[28] = biological target: NS3 protease (Hepacivirus C, UniProt C1KIQ2, R155K/V36M); test: Inhibition of HCV genotype 1a NS3 protease V36M/R155K double mutant expressed in Escherichia coli BL21 (DE3); design: species or system Hepatitis C virus subtype 1a; how it was run: as §2
[29] = test system: Hepatitis C virus; test: Antiviral activity against HCV Con1-mADE replicon with NS3 serine protease V36M/A156T double mutation in human HuH7 cells after 48 hrs by RNA replicon assay relative to wild type; assay type: functional, Hepacivirus hominis, subtype 1b Con1-mADE, Huh-7; how it was run: as §3
[30] = test system: Hepatitis C virus; test: Antiviral activity against HCV Con1-mADE replicon with NS3 serine protease V36M/A156T double mutation in human HuH7 cells after 48 hrs by RNA replicon assay; assay type: functional, organism-based, Hepacivirus hominis; details: subtype 1b Con1-mADE, Huh-7, 48 h; how it was run: as §1
[31] = Inhibition of wild type HCV genotype 1a NS3 protease expressed in Escherichia coli BL21 (DE3) measured after 1 hr
[32] = test system: Hepatitis C virus; test: Antiviral activity against HCV genotype 1 infected in patient assessed as logarithmic maximal reduction in plasma HCV RNA level at 750 mg dosed every 8 hrs measured after 14 days; assay type: functional, Hepacivirus hominis

| Structure (SMILES) | fold change (FC) [1] | fold change (FC) [2] | fold change (FC) [3] | pEC50 [4] | fold change (FC) [5] | fold change (FC) [6] | pEC50 [7] | pEC50 [8] | pEC50 [9] | pEC50 [10] | fold change (FC) [11] | pEC50 [12] | pEC50 [13] | fold change (FC) [14] | pEC50 [15] | other results |
| --- | --- | --- | --- | --- | --- | --- | --- | --- | --- | --- | --- | --- | --- | --- | --- | --- |
| NC(=O)c1ncn([C@@H]2O[C@H](CO)[C@@H](O)[C@H]2O)n1 [RIBAVIRIN] | 0.7 | 0.6 | 0.8 | 4.38 | 0.6 | 0.7 | 4.66 | 4.24 | 4.48 | 4.39 | 0.4 | 4.37 | 4.44 | 0.6 | 4.44 |  |
| CCC[C@H](NC(=O)[C@@H]1[C@H]2CCC[C@H]2CN1C(=O)[C@@H](NC(=O)[C@@H](NC(=O)c1cnccn1)C1CCCCC1)C(C)(C)C)C(=O)C(=O)NC1CC1 [TELAPREVIR] | 62 | 40 | 7.4 | < 4.52 | 7 | >62 | 5.52 | 6.31 | 5.47 | 4.52 | 2.2 | 5.44 | < 4.52 | >62 | 4.70 | Activity [16]: 3; fold change (FC) [17]: 3.6; pIC50 [18]: 6.89; fold change (FC) [19]: 6.3; pEC50 [20]: 5.01; pEC50 [21]: 5.27; fold change (FC) [22]: 20.1; pEC50 [23]: 5.96; fold change (FC) [24]: 11.2; pIC50 [25]: 6.57; pIC50 [26]: 7.20; pIC50 [27]: 6.64; pIC50 [28]: 5.47; fold change (FC) [29]: >62; pEC50 [30]: < 4.52; pIC50 [31]: 7.30; Activity [32]: 4.65 |
